Source: ChEMBL document CHEMBL1140994, “Ranking the selectivity of PubChem screening hits by activity-based protein profiling: MMP13 as a case study” (Bioorg Med Chem, 2009)
The source made the active and inactive calls. The calls are words filed in the database; no cut-off is given here.

What was measured:
Collagenase 3 [1] = target: T1, Collagenase 3 (Homo sapiens, UniProt P45452); experiment: Inhibition of human recombinant MMP13 by fluorogenic substrate assay
Collagenase 3 [2] = target: T1, Collagenase 3; experiment: Inhibition of human recombinant MMP13 by HxBPyne probe-based competitive activity based protein profiling assay
[3] = target: 72 kDa type IV collagenase (Homo sapiens) (UniProt P08253); experiment: Inhibition of human recombinant MMP2 at 200 uM by HxBPyne probe-based competitive activity based protein profiling assay in presence of 5 uM HxBpane competitor
Method in brief: (§1)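 Recombinant enzyme at 0.5 μM final in mouse liver soluble proteome (1 mg protein/mL in PBS). HxBPyne probe cocktail 0.5 μM total final, with inhibitor 200 μM or DMSO. Preincubated 30 min on ice, then UV 365 nm for 1 h on ice. Rhodamine-azide click chemistry, 1 h RT in dark. SDS-PAGE with in-gel fluorescence; band intensity given as % of DMSO control.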

[4] = target: Stromelysin-1 (Homo sapiens) (UniProt P08254); experiment: Inhibition of human recombinant MMP3 at 200 uM by HxBPyne probe-based competitive activity based protein profiling assay in presence of 5 uM HxBpane competitor; method in brief: as §1
Neutrophil collagenase [5] = target: T2, Neutrophil collagenase (Homo sapiens, UniProt P22894); experiment: Inhibition of human recombinant MMP8 at 200 uM by HxBPyne probe-based competitive activity based protein profiling assay in presence of 5 uM HxBpane competitor; method in brief: as §1
Target sequence in this assay (P22894 101-467 limits assumed): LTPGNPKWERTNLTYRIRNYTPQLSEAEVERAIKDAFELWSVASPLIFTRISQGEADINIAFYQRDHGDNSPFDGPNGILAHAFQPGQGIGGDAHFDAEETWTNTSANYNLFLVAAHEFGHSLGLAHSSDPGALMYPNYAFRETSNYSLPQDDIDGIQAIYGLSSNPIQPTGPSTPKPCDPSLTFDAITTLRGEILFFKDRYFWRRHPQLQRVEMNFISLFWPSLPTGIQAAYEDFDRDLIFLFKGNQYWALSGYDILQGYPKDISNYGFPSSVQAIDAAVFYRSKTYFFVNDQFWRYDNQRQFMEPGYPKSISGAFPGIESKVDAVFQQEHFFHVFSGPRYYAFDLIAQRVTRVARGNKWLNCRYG

[6] = target: Stromelysin-2 (Homo sapiens) (UniProt P09238); experiment: Inhibition of human recombinant MMP10 at 200 uM by HxBPyne probe-based competitive activity based protein profiling assay in presence of 5 uM HxBpane competitor; method in brief: as §1
[7] = target: Macrophage metalloelastase (Homo sapiens) (UniProt P39900); experiment: Inhibition of human recombinant MMP12 at 200 uM by HxBPyne probe-based competitive activity based protein profiling assay in presence of 5 uM HxBpane competitor; method in brief: as §1
[8] = target: T3, Stromelysin-3 (Homo sapiens) (UniProt P24347); experiment: Inhibition of human recombinant MMP11 at 200 uM by HxBPyne probe-based competitive activity based protein profiling assay in presence of 5 uM HxBpane competitor; method in brief: as §1
T3 sequence (whole entry): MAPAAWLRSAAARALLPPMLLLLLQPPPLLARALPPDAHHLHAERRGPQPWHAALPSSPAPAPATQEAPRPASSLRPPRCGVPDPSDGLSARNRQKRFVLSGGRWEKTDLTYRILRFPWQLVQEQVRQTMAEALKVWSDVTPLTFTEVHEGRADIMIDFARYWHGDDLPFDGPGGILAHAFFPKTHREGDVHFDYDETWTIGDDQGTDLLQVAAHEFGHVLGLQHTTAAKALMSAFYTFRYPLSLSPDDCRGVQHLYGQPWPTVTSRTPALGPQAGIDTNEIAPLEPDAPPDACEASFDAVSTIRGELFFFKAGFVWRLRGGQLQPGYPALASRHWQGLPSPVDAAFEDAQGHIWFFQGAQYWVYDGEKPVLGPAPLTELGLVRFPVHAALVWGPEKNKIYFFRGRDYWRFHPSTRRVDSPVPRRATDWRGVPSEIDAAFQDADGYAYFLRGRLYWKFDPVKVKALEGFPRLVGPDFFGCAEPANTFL

[9] = target: Matrix metalloproteinase-14 (Homo sapiens) (UniProt P50281); experiment: Inhibition of human recombinant MMP14 at 200 uM by HxBPyne probe-based competitive activity based protein profiling assay in presence of 5 uM HxBpane competitor; method in brief: as §1
[10] = target: Matrix metalloproteinase-15 (Homo sapiens) (UniProt P51511); experiment: Inhibition of human recombinant MMP15 at 200 uM by HxBPyne probe-based competitive activity based protein profiling assay in presence of 5 uM HxBpane competitor; method in brief: as §1
[11] = target: Matrix metalloproteinase-16 (Homo sapiens) (UniProt P51512); experiment: Inhibition of human recombinant MMP16 at 200 uM by HxBPyne probe-based competitive activity based protein profiling assay in presence of 5 uM HxBpane competitor; method in brief: as §1
[12] = target: Matrix metalloproteinase-24 (Homo sapiens) (UniProt Q9Y5R2); experiment: Inhibition of human recombinant MMP24 at 200 uM by HxBPyne probe-based competitive activity based protein profiling assay in presence of 5 uM HxBpane competitor; method in brief: as §1
[13] = target: T4, A disintegrin and metalloproteinase with thrombospondin motifs 5 (Homo sapiens) (UniProt Q9UNA0); experiment: Inhibition of human recombinant ADAMTS5 at 200 uM by HxBPyne probe-based competitive activity based protein profiling assay in presence of 5 uM HxBpane competitor; method in brief: as §1
T4 sequence (whole entry): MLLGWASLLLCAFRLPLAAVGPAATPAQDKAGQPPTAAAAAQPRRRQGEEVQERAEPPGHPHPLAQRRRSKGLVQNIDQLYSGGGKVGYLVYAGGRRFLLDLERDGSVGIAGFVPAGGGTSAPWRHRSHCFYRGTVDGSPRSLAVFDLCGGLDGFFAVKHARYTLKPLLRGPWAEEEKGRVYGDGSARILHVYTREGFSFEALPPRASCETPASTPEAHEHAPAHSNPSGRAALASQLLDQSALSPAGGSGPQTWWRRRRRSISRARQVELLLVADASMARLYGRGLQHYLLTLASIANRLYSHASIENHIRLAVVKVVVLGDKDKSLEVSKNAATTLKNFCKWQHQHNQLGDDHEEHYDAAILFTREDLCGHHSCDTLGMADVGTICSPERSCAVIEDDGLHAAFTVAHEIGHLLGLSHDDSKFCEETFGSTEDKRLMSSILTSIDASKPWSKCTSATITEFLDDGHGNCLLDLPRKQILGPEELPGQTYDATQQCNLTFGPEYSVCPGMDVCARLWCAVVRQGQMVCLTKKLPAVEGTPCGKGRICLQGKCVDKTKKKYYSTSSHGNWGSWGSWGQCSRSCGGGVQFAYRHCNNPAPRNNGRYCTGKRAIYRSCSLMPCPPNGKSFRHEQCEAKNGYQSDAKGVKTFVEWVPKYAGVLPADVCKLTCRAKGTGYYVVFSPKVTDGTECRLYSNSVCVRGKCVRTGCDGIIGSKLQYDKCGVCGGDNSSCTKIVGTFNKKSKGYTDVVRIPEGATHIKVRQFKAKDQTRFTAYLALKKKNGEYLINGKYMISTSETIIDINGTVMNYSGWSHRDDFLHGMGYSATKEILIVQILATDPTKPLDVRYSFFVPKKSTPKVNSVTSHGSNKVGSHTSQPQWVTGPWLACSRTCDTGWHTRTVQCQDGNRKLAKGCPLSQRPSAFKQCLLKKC

Neutrophil collagenase [14] = target: T2, Neutrophil collagenase; experiment: Inhibition of human recombinant MMP8 by fluorogenic substrate assay
Method in brief: (§2)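 Enzyme (MMP8 6 nM, MMP9 2 nM, MMP13 1.5 nM final) preincubated with inhibitor 30 min in 50 mM HEPES pH 7.5, 10 mM CaCl2, 0.05% Brij-35, at RT. Mca-PLGL-Dpa-AR-NH2 added at 5 μM; fluorescence (ex 328/em 393 nm) read each minute for 10 min. Initial rates by linear least squares; IC50 from variable-slope sigmoidal fit. Triplicate; mean with 95% CI.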
Target sequence in this assay (P22894 whole entry): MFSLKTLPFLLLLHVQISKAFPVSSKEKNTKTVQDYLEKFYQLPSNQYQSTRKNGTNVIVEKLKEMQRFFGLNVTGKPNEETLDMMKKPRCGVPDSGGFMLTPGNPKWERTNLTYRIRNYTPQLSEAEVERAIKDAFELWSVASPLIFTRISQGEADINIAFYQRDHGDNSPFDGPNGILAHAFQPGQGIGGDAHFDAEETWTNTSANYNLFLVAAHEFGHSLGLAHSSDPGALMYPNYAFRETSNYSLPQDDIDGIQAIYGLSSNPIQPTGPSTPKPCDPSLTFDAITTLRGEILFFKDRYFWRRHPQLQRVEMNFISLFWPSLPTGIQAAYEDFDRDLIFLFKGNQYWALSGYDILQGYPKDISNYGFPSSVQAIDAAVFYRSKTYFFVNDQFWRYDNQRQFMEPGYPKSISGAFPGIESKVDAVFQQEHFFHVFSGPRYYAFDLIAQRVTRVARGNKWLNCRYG

[15] = target: T5, Matrix metalloproteinase-9 (Homo sapiens, UniProt P14780); experiment: Inhibition of human recombinant MMP9 by fluorogenic substrate assay; method in brief: as §2
[16] = target: T6, Disintegrin and metalloproteinase domain-containing protein 8 (Homo sapiens) (UniProt P78325); experiment: Inhibition of human recombinant ADAM8 at 200 uM by HxBPyne probe-based competitive activity based protein profiling assay in presence of 5 uM HxBpane competitor; method in brief: as §1
T6 sequence (whole entry): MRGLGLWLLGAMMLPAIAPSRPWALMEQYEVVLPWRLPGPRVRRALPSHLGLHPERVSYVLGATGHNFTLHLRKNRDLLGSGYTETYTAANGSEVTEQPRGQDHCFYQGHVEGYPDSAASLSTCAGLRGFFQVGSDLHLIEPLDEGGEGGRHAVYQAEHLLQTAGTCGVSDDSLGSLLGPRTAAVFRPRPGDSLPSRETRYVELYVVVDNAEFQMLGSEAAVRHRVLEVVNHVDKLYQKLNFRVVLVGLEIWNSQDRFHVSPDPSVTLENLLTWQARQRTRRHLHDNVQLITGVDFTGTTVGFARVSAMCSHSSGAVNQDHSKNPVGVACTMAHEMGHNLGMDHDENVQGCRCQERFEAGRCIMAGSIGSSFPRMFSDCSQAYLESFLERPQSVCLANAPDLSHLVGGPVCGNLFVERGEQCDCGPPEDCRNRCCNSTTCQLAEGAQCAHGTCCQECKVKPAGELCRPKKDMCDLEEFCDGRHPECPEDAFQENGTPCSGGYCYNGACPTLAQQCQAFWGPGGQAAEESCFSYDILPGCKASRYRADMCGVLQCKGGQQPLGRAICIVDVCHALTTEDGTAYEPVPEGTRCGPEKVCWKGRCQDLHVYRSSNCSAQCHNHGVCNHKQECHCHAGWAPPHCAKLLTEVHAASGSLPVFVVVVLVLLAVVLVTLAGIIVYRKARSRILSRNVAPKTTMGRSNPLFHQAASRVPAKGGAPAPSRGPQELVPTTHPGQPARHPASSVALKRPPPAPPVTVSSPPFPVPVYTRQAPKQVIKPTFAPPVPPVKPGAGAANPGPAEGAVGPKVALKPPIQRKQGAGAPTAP

[17] = target: T5, Matrix metalloproteinase-9; experiment: Inhibition of human recombinant MMP9 at 200 uM by HxBP-Rh probe-based competitive activity based protein profiling assay in presence of 200 uM HxBP-alkyne
Method in brief: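 Enzyme 0.5 μM final, in PBS (ADAMTS4, neprilysin) or in 1 mg/mL mouse liver soluble proteome (MMP9). HxBP-Rh probe 0.5 μM final with 200 μM inhibitor or DMSO. Preincubated 30 min on ice, UV 365 nm 1 h on ice. Deglycosylated with PNGase F, then SDS-PAGE with fluorescence scanning. Activity given relative to DMSO control.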

T5 sequence (P14780 whole entry, the tested form may be a part): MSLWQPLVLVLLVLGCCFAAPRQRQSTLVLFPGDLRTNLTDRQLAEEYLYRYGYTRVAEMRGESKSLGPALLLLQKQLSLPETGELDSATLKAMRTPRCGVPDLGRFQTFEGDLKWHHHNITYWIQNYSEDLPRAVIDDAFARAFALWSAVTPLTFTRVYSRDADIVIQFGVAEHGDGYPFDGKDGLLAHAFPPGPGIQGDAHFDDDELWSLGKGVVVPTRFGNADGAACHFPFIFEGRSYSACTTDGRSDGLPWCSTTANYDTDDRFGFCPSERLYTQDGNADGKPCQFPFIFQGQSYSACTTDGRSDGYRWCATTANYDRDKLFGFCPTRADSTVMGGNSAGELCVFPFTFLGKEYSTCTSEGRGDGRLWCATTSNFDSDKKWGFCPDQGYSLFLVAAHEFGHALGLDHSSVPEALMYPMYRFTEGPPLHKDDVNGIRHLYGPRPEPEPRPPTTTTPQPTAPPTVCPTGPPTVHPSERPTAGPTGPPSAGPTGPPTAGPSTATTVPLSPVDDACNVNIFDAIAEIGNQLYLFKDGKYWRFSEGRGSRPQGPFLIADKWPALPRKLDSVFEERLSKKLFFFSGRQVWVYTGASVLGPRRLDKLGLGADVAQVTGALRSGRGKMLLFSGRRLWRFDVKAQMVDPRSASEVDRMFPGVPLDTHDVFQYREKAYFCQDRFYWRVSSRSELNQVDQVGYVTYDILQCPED
Chain of 72 kDa type IV collagenase (Homo sapiens) (P08253 110-660 limits assumed): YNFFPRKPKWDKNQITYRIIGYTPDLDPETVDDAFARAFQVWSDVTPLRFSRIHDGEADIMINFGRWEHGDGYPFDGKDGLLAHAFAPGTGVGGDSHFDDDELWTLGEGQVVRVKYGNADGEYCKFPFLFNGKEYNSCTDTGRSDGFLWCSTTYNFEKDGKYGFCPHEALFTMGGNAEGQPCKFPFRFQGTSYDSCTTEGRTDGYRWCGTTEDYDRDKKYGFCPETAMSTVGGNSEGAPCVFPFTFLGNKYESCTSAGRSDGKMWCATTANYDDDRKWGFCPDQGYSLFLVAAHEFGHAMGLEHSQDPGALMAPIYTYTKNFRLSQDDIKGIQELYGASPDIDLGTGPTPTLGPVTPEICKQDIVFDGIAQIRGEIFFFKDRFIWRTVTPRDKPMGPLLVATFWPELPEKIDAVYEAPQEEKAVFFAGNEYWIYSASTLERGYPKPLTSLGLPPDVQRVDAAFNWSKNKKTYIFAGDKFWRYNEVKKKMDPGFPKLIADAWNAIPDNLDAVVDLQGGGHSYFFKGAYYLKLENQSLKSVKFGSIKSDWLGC
Chain of Stromelysin-1 (Homo sapiens) (P08254 100-477 limits assumed): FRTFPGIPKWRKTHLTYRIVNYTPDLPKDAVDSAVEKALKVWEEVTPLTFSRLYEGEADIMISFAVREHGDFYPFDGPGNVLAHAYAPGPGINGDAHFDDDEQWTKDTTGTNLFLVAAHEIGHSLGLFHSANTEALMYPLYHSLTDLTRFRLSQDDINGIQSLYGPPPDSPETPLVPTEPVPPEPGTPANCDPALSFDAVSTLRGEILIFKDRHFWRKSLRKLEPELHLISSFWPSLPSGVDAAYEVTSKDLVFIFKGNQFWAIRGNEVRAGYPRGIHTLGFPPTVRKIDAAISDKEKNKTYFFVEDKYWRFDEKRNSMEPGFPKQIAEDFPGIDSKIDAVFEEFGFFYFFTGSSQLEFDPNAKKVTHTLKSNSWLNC
Chain of Stromelysin-2 (Homo sapiens) (P09238 99-476 limits assumed): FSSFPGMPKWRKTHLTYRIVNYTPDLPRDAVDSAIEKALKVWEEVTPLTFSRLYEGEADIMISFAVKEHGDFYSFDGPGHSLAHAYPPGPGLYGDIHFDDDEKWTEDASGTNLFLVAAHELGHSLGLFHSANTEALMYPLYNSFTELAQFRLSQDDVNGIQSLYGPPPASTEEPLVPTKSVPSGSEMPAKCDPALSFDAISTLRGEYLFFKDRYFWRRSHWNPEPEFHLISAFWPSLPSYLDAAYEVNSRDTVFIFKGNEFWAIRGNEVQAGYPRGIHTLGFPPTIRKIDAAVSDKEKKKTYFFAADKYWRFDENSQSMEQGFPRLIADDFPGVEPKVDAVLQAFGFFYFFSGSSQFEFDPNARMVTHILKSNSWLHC
Chain of Macrophage metalloelastase (Homo sapiens) (P39900 106-470 limits assumed): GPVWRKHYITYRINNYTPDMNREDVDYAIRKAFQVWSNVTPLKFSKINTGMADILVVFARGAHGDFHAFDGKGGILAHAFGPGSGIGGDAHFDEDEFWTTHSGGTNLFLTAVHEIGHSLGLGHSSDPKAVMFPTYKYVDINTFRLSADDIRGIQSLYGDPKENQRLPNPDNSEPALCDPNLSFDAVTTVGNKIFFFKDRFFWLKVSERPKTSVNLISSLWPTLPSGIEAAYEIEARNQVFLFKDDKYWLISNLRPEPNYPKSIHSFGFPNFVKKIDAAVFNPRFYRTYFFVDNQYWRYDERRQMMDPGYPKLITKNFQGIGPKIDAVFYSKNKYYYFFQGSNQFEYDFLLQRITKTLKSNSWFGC
Chain of Matrix metalloproteinase-15 (Homo sapiens) (P51511 132-669 limits assumed): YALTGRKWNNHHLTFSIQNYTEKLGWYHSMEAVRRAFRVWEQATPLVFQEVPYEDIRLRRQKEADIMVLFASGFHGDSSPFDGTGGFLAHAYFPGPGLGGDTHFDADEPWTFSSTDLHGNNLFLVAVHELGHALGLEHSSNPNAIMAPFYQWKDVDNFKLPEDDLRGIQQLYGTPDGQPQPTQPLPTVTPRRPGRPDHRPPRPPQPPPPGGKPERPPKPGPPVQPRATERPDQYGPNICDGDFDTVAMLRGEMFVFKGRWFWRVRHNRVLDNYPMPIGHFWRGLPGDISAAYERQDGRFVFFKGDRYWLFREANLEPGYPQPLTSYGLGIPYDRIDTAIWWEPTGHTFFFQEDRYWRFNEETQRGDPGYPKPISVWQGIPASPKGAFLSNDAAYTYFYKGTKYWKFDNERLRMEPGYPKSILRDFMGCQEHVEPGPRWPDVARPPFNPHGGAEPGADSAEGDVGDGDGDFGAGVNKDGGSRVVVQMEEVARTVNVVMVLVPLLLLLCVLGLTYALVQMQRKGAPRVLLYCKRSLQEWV
Chain of Matrix metalloproteinase-16 (Homo sapiens) (P51512 whole entry): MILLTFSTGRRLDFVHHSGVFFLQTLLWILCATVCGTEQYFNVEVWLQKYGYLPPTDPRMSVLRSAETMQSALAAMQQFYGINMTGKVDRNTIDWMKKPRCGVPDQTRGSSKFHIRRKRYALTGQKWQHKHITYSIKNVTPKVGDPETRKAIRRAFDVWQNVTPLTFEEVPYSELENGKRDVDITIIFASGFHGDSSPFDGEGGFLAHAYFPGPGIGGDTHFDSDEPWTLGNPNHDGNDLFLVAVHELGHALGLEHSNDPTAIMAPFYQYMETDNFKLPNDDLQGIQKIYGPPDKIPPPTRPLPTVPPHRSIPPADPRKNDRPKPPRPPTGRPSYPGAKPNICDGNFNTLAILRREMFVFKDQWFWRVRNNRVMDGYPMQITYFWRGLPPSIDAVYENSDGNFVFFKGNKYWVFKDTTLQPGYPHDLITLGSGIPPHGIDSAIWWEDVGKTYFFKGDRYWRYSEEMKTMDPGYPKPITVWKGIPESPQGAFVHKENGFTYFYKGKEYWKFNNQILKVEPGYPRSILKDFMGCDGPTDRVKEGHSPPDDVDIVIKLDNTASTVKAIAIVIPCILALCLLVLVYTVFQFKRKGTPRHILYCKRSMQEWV

Row | IC50 (Collagenase 3 [1]) [µM] | IC50 (Collagenase 3 [2]) [µM] | Activity [3] | Activity [4] | Activity (Neutrophil collagenase [5]) | Activity [6] | Activity [7] | Activity [8] | Activity [9] | Activity [10] | Activity [11] | Activity [12] | Activity [13] | IC50 (Neutrophil collagenase [14]) [µM] | IC50 [15] [µM] | Activity [16] | Activity [17] | Compound
1 | 0.28 | 13 | Active | Active | Active | Active | Active | Active | Active | Active | Active | Active | Active | 0.024 | 14 | – | – | O=C(O)CCC(NS(=O)(=O)c1ccc(-c2ccccc2)cc1)C(=O)O (stereo unspecified)
2 | 1.3 | 27 | Active | Active | Active | Active | Active | – | – | – | – | – | – | 0.67 | 0.16 | Active | Active | CCCCCCOc1ccc(C(CC(=O)O)C(N)=O)cc1 (stereo unspecified)
